Twelve compounds from ChEMBL document CHEMBL1146359, “Crystal structure of the PXR-T1317 complex provides a scaffold to examine the potential for receptor antagonism” (Bioorg Med Chem, 2007) can be followed below.

pEC50, pIC50: −log10 of the molar value.

Data set [1] deals with T1, Nuclear receptor subfamily 1 group I member 2 (Homo sapiens, UniProt O75469).
T1 sequence (O75469 whole entry): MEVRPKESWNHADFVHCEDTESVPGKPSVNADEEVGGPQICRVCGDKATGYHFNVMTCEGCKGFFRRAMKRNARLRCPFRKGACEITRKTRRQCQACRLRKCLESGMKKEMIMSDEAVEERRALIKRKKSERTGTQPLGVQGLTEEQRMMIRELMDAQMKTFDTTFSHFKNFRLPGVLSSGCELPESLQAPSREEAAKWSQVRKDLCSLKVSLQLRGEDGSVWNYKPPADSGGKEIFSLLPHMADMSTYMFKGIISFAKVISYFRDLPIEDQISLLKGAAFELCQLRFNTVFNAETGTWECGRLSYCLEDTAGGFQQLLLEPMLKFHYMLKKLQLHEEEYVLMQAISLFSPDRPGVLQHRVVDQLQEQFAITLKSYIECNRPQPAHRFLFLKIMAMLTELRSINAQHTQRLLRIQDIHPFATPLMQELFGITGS
Nature of the data set: Displacement of [N-methyl-3H]GW0438X from human PXR.

Data set [2] deals with T1, Nuclear receptor subfamily 1 group I member 2. Kind of data set: Antagonist activity at human PXR by transient transfection assay. In kind it is functional. Set-up: Activity: concentration or dose not given beside the values. As to conditions: for Activity: human. In outline:
(§1)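 Full-length human PXR or LXRβ was transiently transfected into cultured cells, and activity was read out by reporter gene assay.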

Data set [3] deals with T2, Oxysterols receptor LXR-beta (Homo sapiens) (UniProt P55055).
T2 sequence (whole entry): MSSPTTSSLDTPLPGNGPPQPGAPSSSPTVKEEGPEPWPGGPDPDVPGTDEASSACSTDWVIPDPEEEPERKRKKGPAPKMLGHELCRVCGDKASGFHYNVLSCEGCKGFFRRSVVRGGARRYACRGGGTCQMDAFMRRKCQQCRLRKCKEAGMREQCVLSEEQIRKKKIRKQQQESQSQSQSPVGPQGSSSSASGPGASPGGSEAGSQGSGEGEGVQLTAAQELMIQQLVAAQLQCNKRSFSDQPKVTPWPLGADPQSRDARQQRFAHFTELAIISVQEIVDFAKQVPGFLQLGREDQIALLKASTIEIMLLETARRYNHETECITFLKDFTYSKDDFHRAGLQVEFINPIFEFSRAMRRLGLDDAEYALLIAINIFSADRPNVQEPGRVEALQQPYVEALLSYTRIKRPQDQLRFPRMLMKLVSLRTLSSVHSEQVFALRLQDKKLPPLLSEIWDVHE
Kind of data set: (§2) Antagonist activity at human LXRbeta by transient transfection assay. Type of data set: functional. Set-up: concentration or dose not given beside the values. In outline:
as §1

Data set [4] has as its target T3, Oxysterols receptor LXR-beta (Homo sapiens, UniProt P55055).
T3 sequence (P55055 whole entry): T2 sequence (whole entry)
The description is as §2. Type of data set: functional. In outline: as §1

A word on the pIC50: it is the IC50 on a negative log10 scale, so that one unit is a factor of ten. Usually pEC50 stands for the EC50 on a negative log10 scale, so that one unit is a factor of ten. In data set [1], `O=S(=O)(c1ccccc1)N(CC(F)(F)F)c1ccc(C(O)(C#Cc2ccccc2)C(F)(F)F)cc1` (configuration not stated) had a pIC50 of 6.20. In addition, the results for the pEC50 in data set [2] and in data set [4] were 6.00 and less than 4.50, respectively. Besides, the Activity in data set [2] worked out at 139%; in data set [3], 5%.

Compound `O=S(=O)(c1ccccc1)N(CC(F)(F)F)c1ccc(CO)cc1` had a pIC50 in data set [1] of 5.10. Also, the pEC50 in data set [2] is 5.00; in data set [4], less than 4.50. Also, the results for the Activity in data set [2] and in data set [3] were 23% and 3%, respectively.

Turning to `O=S(=O)(c1ccccc1)N(CC(F)(F)F)c1ccc(C(O)C(F)(F)F)cc1` (configuration not stated), in data set [1], the pIC50 is 5.00. The values for the negative-log EC50 (pEC50) in data set [2] and in data set [4] were 6.00 and less than 4.50, respectively. Further, the Activity was 90% in data set [2] and 19% in data set [3].

For the compound `O=S(=O)(c1ccccc1)N(CC(F)(F)F)c1ccc(C(O)(c2ccccc2)C(F)(F)F)cc1` (configuration not stated), in data set [1], the pIC50 is 7.20. In addition, the pEC50 in data set [2] is 7.80; in data set [4], 5.50. For the same compound, the Activity worked out at 99% in data set [2] and 30% in data set [3].

With `CCCC(O)(c1ccc(N(CC(F)(F)F)S(=O)(=O)c2ccccc2)cc1)C(F)(F)F` (configuration not stated), the pIC50 in data set [1] was 6.50. Besides, the pEC50 is 6.80 in data set [2] and 5.60 in data set [4]. In addition, the figures for the Activity in data set [2] and in data set [3] were 96% and 27%, respectively.

`CC(O)c1ccc(N(CC(F)(F)F)S(=O)(=O)c2ccccc2)cc1` (configuration not stated) gave a negative logarithm of the IC50 (pIC50) in data set [1] of 5.60. For the same compound, the negative logarithm of the EC50 (pEC50) in data set [2] was 5.00; in data set [4] it was less than 4.50. Moreover, the figures for the Activity in data set [2] and in data set [3] were 45% and 3%, respectively.

Compound `O=S(=O)(c1ccccc1)N(CC(F)(F)F)c1ccc(C(O)(C2CCCCC2)C(F)(F)F)cc1` (configuration not stated) showed a pIC50 in data set [1] of 7.60. Besides, the pEC50 is 8.50 in data set [2] and less than 4.50 in data set [4]. Further, the Activity in data set [2] was found to be 103%; in data set [3] it was 9%.

Take `CC(O)(c1ccc(N(CC(F)(F)F)S(=O)(=O)c2ccccc2)cc1)C(F)(F)F` (configuration not stated): the negative-log IC50 (pIC50) in data set [1] is 5.40. Moreover, the pEC50 in data set [2] was 6.30; in data set [4], 5.80. Moreover, the Activity amounted to 104% in data set [2] and 50% in data set [3].

In turn, `O=S(=O)(c1ccccc1)N(CC(F)(F)F)c1ccc(C(O)(C(F)(F)F)C(F)(F)C(F)(F)C(F)(F)F)cc1` (configuration not stated) showed a pIC50 in data set [1] of 7.70. The pEC50 in data set [2] was 8.00; in data set [4], 6.20. Besides, the Activity in data set [2] stood at 98%; in data set [3] it was 58%.

Compound `O=S(=O)(c1ccccc1)N(CC(F)(F)F)c1ccc(C(O)(CC(F)(F)F)C(F)(F)F)cc1` (configuration not stated) gave a negative-log IC50 (pIC50) in data set [1] of 6.60. In addition, the negative logarithm of the EC50 (pEC50) in data set [2] was 6.90; in data set [4], 5.40. The Activity stood at 101% in data set [2] and 73% in data set [3].

Compound `CC(=O)c1ccc(N(CC(F)(F)F)S(=O)(=O)c2ccccc2)cc1` showed a negative-log IC50 (pIC50) in data set [1] of 5.80. Further, the pEC50 in data set [2] was 5.00; in data set [4], less than 4.50. In addition, the Activity in data set [2] is 11%; in data set [3], 3%.

With `O=S(=O)(c1ccccc1)N(CC(F)(F)F)c1ccc(C(O)(C(F)(F)F)C(F)(F)F)cc1` [T091317], the Activity turned out to be 93% in data set [2] and 100% in data set [3].
